Source: PubChem BioAssay (Broad Institute)
SR-BI DiI-HDL act – enhances SR-BI lipid uptake from DiI-HDL | CHO ldlA[mSR-BI] cells, DiI-HDL uptake fluorescence, 3 h; 100 = double the neutral-control signal | activation, % at 12.5 µM | 0.096% of 320,000 active | AID 504775;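 active = mean replicate activation of at least 60% and every replicate at or above 60%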
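Test system: SR-BI-overexpressing, LDLR-lacking CHO cells; Medium: Ham's F12 with 0.5% BSA, HEPES 25 mM, pH 7.4; Schedule: 3 h, 37 °C; Technique: bottom-read fluorescence, 550/595 nm.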
DYRK1A inh – blocks rat Dyrk1A kinase activity; 0.43% of 310,000 active; inhibition, % at 12.5 µM; Q63470; ADP-Glo luminescence, NFATc1 peptide; AID 504441
SR-BI HDL uptake – inhibitors of mouse SR-BI mediated HDL lipid uptake | Q61009 | ldlA[mSR-BI] CHO cells, DiI-HDL uptake fluorescence, 3 h | inhibition, % at 12.5 µM | 0.96% of 320,000 active | AID 488896;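 active = mean replicate inhibition of at least 70% and a set share of replicates each scoring 70 or more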
NSD2 inh – blocks human histone methyltransferase NSD2. NSD2 peptide methylation, AlphaScreen, 120 min. inhibition, % at 12.5 µM. 0.54% of 310,000 active
CDK5 inh – blocks human CDK5/p35 kinase activity; Recombinant CDK5/p35, ADP-Glo luminescence, 60 min; 0.01% of 330,000 active; inhibition, % at 10 µM; AID 488839;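 active = highest replicate inhibition of at least 50% and at least 75% of replicates reaching 50%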
dFosB act – mouse delta FosB homodimer activation; P13346; purified delta FosB, TAMRA-CDK5 oligo fluorescence polarization; percent of positive-control signal above neutral wells; activation, % at 25 µM; 0.99% of 340,000 active; AID 493131;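 active = mean activation above about 17%, with every replicate also reaching it, limit read from the data, passing the limit was not always enough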
Hits are given with their value. In the library only some 2.5% were active in any assay of this set; here they are far more common. Rule as the data show it, unless noted: active = inhibition above about 50%; inactive = the rest.

For CCCc1cc(=O)[nH]c(SCC(=O)Nc2cc(S(=O)(=O)N3CCOCC3)ccc2N(CC)CC)n1 the results were SR-BI DiI-HDL act inactive, DYRK1A inh inactive, SR-BI HDL uptake inactive, NSD2 inh inactive, CDK5 inh inactive and dFosB act inactive.
Screening COc1ccc(-c2sc3cc4c(cc3c2C#Cc2ccc(N)cc2)OCO4)cc1 returned SR-BI DiI-HDL act inactive, DYRK1A inh inactive, SR-BI HDL uptake 92.6, CDK5 inh inactive and dFosB act inactive.
`CC(=O)c1cccc(S(=O)(=O)NCCCN2CCOCC2)c1` gave SR-BI DiI-HDL act inactive, DYRK1A inh inactive, SR-BI HDL uptake inactive, NSD2 inh inactive, CDK5 inh inactive and dFosB act inactive.
For CCCCc1ccc(N=N/C(C(=O)Nc2cc(OC)c(NC(C)=O)cc2OC)=C(/C)O)cc1 the results were SR-BI DiI-HDL act inactive, DYRK1A inh inactive, SR-BI HDL uptake 87, NSD2 inh inactive, CDK5 inh inactive and dFosB act inactive.
CCNC(=O)C1(C)CCN(C(=O)c2ccccc2OC(F)(F)F)C1 (centres undefined) was read as NSD2 inh inactive.
Screening N#Cc1[nH]nc2nc[nH]c(=O)c12 returned NSD2 inh inactive.
`COC(=O)c1cccc(NC(=O)Nc2ccccc2OC)c1` gave SR-BI DiI-HDL act inactive, DYRK1A inh inactive, SR-BI HDL uptake 80.8, NSD2 inh inactive, CDK5 inh inactive and dFosB act inactive.
Screening CC(C)CSc1ccc(S(=O)(=O)NCC(=O)O)cc1[N+](=O)[O-] returned SR-BI DiI-HDL act inactive, DYRK1A inh inactive, SR-BI HDL uptake inactive, NSD2 inh inactive, CDK5 inh inactive and dFosB act inactive.
`COc1ccc(NC(=O)COC(=O)c2n[nH]c3ccccc23)cc1` gave NSD2 inh inactive.
`CC1=NN(c2nc(-c3ccc(C)cc3)cs2)C(=O)C1N=Nc1ccc(C(N)=O)cc1` (centres undefined) gave SR-BI DiI-HDL act inactive, DYRK1A inh inactive, SR-BI HDL uptake 81, NSD2 inh inactive, CDK5 inh inactive and dFosB act inactive.
Screening C=CCN(CC=C)C(=O)CCc1nnc(CCc2c[nH]c3ccccc23)o1 returned SR-BI DiI-HDL act inactive, DYRK1A inh inactive, SR-BI HDL uptake inactive, NSD2 inh inactive, CDK5 inh inactive and dFosB act inactive.
COc1cc(/C=N/n2nnnc2Nc2ccccc2)cc(OC)c1OC was read as SR-BI DiI-HDL act inactive, DYRK1A inh inactive, SR-BI HDL uptake 89.1, NSD2 inh inactive, CDK5 inh inactive and dFosB act inactive.
`O=C(NCc1ccc(C(=O)NCC2CCCO2)cc1)c1cccc(Br)c1` (centres undefined) gave NSD2 inh inactive.
Screening NC(=O)CC(NC(=O)Cc1cccc2ccccc12)c1ccc(NCCc2ccc(F)cc2)c([N+](=O)[O-])c1 (centres undefined) returned SR-BI DiI-HDL act inactive, DYRK1A inh inactive, SR-BI HDL uptake inactive, CDK5 inh inactive and dFosB act inactive.
`Cc1nn(Cc2ccccc2Cl)c(C)c1NC(=O)c1cc(-c2ccc(F)cc2)on1` gave SR-BI DiI-HDL act inactive, DYRK1A inh inactive, SR-BI HDL uptake 80, NSD2 inh inactive, CDK5 inh inactive and dFosB act inactive.
O=c1c2ccccc2[nH]c(=S)n1Cc1cccnc1 was read as SR-BI DiI-HDL act inactive, DYRK1A inh inactive, SR-BI HDL uptake inactive, NSD2 inh inactive, CDK5 inh inactive and dFosB act inactive.
For Cc1cccc(CNc2ccc(C(CC(N)=O)NC(=O)c3ccccc3)cc2[N+](=O)[O-])c1 (centres undefined) the results were SR-BI DiI-HDL act inactive, DYRK1A inh inactive, SR-BI HDL uptake inactive, CDK5 inh inactive and dFosB act inactive.
CC(Nc1nc(-c2ccncc2)nc2ccccc12)c1ccccc1 (centres undefined) was read as SR-BI DiI-HDL act inactive, DYRK1A inh inactive, SR-BI HDL uptake inactive, NSD2 inh inactive, CDK5 inh inactive and dFosB act inactive.
Screening CCOc1ccc(NCc2nnc(SCC(=O)Nc3nc(-c4ccccc4)cs3)n2-c2ccccc2)cc1 returned SR-BI DiI-HDL act inactive, DYRK1A inh inactive, SR-BI HDL uptake 75, NSD2 inh inactive, CDK5 inh inactive and dFosB act inactive.
Screening COc1ccccc1CNC(=O)/C(C#N)=C/c1ccc(OC)c(OC)c1OC returned SR-BI DiI-HDL act inactive, DYRK1A inh inactive, SR-BI HDL uptake inactive, NSD2 inh inactive, CDK5 inh inactive and dFosB act inactive.
`CCn1c(SCC(=O)NCCc2ccccc2)nc2c([nH]c3ccccc32)c1=O` gave SR-BI DiI-HDL act inactive, DYRK1A inh inactive, SR-BI HDL uptake inactive, CDK5 inh inactive and dFosB act inactive.
Screening COc1cccc(OC)c1C(=O)NNC(=O)c1cccc(COc2ccc3c(c2)CCC3)c1 returned SR-BI DiI-HDL act inactive, DYRK1A inh inactive, SR-BI HDL uptake 76, NSD2 inh inactive, CDK5 inh inactive and dFosB act inactive.
`COc1cccc(-c2nnc(SCC(=O)Nc3cccc4ccccc34)n2Cc2ccco2)c1` gave NSD2 inh inactive.
`CCOC(=O)C1=C(CN2CCN(C(=O)c3ccco3)CC2)NC(=O)NC1c1ccc(OC(C)C)cc1` (centres undefined) gave SR-BI DiI-HDL act inactive, DYRK1A inh inactive, SR-BI HDL uptake 78, NSD2 inh inactive, CDK5 inh inactive and dFosB act inactive.
`C[C@H](CO)N1C[C@H](C)[C@@H](CN(C)S(=O)(=O)c2ccc(F)cc2)Oc2ccc(NC(=O)Cc3cn(C)c4ccccc34)cc2C1=O` gave SR-BI DiI-HDL act inactive, DYRK1A inh inactive, SR-BI HDL uptake inactive, CDK5 inh inactive and dFosB act inactive.
For Cn1c(=O)c2cc(NC(=O)Cc3cccc4ccccc34)ccc2n1-c1ccccc1 the results were NSD2 inh inactive.
For O=C(CN(c1cccc(Br)c1)S(=O)(=O)c1ccccc1)N/N=C/c1cc([N+](=O)[O-])ccc1O the results were SR-BI DiI-HDL act inactive, DYRK1A inh inactive, SR-BI HDL uptake 124, NSD2 inh inactive, CDK5 inh inactive and dFosB act inactive.
COc1cccc(C(=O)N2N=C(c3cccc(OC)c3)CC2(O)C(F)(F)F)c1 (centres undefined) was read as SR-BI DiI-HDL act inactive, DYRK1A inh inactive, SR-BI HDL uptake inactive, NSD2 inh inactive, CDK5 inh inactive and dFosB act inactive.
For COc1cc(C(=O)NCCC(C)C)c([N+](=O)[O-])cc1OC the results were SR-BI DiI-HDL act inactive, DYRK1A inh inactive, SR-BI HDL uptake 82, NSD2 inh inactive, CDK5 inh inactive and dFosB act inactive.
`CNc1nc(N/N=C/c2cc([N+](=O)[O-])ccc2F)nc(Nc2ccccc2)n1` gave SR-BI DiI-HDL act inactive, DYRK1A inh inactive, SR-BI HDL uptake 75.0, CDK5 inh inactive and dFosB act 93.5.
